Our source for the EC50, Ki and Intrinsic activity values is ChEMBL document CHEMBL1137342 (J Med Chem, 2006).

Each structure is given as a SMILES string. A value given as a limit tells only on which side of the number the result lay.

The target of assay [1] is T1, D(4) dopamine receptor (Homo sapiens, UniProt P21917).
T1 sequence (P21917 whole entry): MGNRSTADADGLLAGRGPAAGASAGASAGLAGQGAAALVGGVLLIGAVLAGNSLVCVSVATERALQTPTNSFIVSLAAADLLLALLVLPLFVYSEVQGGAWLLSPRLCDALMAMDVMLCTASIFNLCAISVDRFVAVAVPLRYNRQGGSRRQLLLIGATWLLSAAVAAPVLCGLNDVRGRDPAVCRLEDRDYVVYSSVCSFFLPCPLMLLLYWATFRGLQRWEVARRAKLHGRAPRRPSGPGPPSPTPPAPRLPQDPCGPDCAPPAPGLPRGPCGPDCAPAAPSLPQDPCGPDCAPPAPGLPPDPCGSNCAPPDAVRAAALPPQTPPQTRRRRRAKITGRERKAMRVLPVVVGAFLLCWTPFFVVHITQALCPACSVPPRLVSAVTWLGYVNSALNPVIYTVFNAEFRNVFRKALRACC
The format is functional, cell-based, HEK293.

Assay [2] addresses D(2) dopamine receptor (Rattus norvegicus, UniProt P61169). Put plainly: Activity at rat dopamine D2L receptor expressed in HEK293 cells assessed as inhibition of forskolin-stimulated cAMP production. The format is functional, cell-based. Summed up:
(§1)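 HEK293 cells stably expressing rat D2L, grown in DMEM with 5% fetal clone serum, 5% bovine calf serum and puromycin. Confluent monolayers were treated with ligands diluted in EBSS buffer (pH 7.4) with 5 µM forskolin and 500 µM IBMX. The reaction was stopped with 3% TCA. cAMP was measured in duplicate by [3H]cAMP competition with adrenal binding protein (2-3 h, 4 °C).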

Assay [3] has as its target T2, Alpha-2A adrenergic receptor (Homo sapiens, UniProt P08913).
T2 sequence (P08913 whole entry): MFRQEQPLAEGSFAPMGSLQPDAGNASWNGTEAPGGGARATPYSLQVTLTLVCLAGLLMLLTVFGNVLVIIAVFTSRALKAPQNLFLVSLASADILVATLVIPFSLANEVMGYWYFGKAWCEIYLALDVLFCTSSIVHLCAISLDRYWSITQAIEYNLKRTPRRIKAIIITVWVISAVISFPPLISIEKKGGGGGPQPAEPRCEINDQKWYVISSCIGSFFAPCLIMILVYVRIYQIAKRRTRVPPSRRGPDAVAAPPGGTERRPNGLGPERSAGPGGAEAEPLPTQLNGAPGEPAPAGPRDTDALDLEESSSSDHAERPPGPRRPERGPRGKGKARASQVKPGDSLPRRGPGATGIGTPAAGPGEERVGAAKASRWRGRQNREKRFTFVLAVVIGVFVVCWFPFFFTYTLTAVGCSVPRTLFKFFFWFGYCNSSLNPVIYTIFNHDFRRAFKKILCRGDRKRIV
Put plainly: Binding affinity to human cloned adrenergic alpha 2A receptor.

Assay [4] concerns the target T3, Alpha-2B adrenergic receptor (Homo sapiens, UniProt P18089).
T3 sequence (P18089 whole entry): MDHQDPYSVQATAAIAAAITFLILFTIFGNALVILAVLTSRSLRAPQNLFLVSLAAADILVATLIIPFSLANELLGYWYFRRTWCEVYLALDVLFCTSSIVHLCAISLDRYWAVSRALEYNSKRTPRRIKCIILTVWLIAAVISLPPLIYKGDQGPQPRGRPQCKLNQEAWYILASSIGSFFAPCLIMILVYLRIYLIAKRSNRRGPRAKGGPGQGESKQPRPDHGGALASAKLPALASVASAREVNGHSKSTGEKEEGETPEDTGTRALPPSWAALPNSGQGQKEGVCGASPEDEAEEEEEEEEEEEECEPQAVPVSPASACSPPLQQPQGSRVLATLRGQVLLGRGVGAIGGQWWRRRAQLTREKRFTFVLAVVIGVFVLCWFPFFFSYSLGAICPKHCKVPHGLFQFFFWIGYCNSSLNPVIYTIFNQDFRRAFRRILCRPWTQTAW
Put plainly: Binding affinity to human cloned adrenergic alpha 2B receptor receptor.

A further assay concerns the target D(1B) dopamine receptor (Homo sapiens, UniProt P21918). Put plainly: Binding affinity to human cloned dopamine D5 receptor.
For assay [5], the target named is T4, Alpha-2C adrenergic receptor (Homo sapiens, UniProt P18825).
T4 sequence (P18825 whole entry): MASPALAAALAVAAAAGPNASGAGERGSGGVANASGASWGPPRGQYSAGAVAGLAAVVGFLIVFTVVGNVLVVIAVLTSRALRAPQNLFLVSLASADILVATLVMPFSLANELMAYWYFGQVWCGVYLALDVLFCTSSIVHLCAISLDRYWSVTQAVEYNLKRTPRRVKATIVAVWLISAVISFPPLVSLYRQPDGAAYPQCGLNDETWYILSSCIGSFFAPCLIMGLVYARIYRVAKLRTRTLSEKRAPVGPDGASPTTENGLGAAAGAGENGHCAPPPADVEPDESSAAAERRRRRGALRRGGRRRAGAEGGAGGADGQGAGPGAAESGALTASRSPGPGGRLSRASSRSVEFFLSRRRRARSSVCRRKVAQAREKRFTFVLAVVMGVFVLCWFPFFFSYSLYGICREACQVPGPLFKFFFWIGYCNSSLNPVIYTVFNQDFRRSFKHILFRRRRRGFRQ
Nature of the assay: Binding affinity to human cloned adrenergic alpha 2C receptor receptor.

For assay [6], the target named is T1, D(4) dopamine receptor. Put plainly: Binding affinity to human cloned dopamine D4 receptor.
Assay [7] concerns the target D(2) dopamine receptor (Homo sapiens, UniProt P14416). Put plainly: Binding affinity to human cloned dopamine D2 receptor.
A further assay has as its target D(3) dopamine receptor (Homo sapiens, UniProt P35462). Put plainly: Binding affinity to human cloned dopamine D3 receptor.
For assay [8], the target named is D(2) dopamine receptor (Rattus norvegicus) (UniProt P61169). Put plainly: Intrinsic activity at rat dopamine D2L receptor expressed in HEK293 cells assessed as inhibition of forskolin-stimulated cAMP production relative to dopamine. The class given is functional, cell-based. Summed up: as §1
Sequence of D(2) dopamine receptor (Rattus norvegicus) (P61169 whole entry): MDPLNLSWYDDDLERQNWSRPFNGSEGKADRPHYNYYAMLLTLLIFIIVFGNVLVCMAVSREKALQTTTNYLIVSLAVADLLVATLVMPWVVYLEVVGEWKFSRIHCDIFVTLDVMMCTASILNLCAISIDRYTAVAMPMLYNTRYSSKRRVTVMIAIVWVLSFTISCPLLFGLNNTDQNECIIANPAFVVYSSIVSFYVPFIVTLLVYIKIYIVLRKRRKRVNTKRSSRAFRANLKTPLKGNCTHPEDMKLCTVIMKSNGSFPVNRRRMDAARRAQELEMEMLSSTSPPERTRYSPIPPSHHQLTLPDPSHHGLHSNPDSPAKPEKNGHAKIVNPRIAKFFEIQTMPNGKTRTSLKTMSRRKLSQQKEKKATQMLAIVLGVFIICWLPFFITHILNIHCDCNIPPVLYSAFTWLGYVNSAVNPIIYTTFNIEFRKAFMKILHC
Background: Cyclic AMP is a second messenger, typically raised through Gs and lowered through Gi signalling.

The target in assay [9] is D(1A) dopamine receptor (Homo sapiens, UniProt P21728). Put plainly: Activity at human dopamine D1 receptor expressed in HEK293 cells assessed as stimulation of cAMP production. The class given is functional, cell-based.
Sequence of D(1A) dopamine receptor (Homo sapiens, UniProt P21728) (P21728 whole entry): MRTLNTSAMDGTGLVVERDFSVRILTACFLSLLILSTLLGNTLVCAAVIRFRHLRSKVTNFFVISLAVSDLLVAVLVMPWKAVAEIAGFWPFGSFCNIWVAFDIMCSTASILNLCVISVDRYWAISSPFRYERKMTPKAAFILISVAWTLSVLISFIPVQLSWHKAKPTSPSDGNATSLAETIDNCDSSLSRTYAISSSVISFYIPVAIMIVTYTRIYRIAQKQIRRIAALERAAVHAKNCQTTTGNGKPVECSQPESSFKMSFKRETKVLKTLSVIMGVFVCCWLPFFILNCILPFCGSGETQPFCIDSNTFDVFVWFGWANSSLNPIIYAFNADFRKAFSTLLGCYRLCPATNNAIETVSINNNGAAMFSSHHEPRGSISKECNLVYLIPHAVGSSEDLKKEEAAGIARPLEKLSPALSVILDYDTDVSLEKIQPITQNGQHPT
Assay [10] addresses D(1A) dopamine receptor (Sus scrofa, UniProt P50130). Nature of the assay: Displacement of [3H]SCH-23390 from dopamine D1-like receptor in porcine striata homogenate. Background: In a radioligand displacement assay an active substance lowers the binding of a labelled ligand.

Sequence of D(2) dopamine receptor (Rattus norvegicus, UniProt P61169) (P61169 whole entry): as the sequence (P61169 whole entry) above
Sequence of D(3) dopamine receptor (P35462 whole entry): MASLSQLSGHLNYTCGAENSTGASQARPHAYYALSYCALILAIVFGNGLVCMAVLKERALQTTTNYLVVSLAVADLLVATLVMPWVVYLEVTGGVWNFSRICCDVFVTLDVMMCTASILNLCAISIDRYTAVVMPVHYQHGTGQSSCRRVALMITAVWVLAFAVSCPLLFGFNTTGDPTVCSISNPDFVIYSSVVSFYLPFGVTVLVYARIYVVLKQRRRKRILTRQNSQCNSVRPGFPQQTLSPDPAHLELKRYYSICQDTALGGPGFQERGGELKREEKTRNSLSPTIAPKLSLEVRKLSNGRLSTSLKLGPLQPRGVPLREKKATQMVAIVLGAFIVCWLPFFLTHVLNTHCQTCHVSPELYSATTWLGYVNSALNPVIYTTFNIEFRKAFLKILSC
Sequence of D(1B) dopamine receptor (P21918 whole entry): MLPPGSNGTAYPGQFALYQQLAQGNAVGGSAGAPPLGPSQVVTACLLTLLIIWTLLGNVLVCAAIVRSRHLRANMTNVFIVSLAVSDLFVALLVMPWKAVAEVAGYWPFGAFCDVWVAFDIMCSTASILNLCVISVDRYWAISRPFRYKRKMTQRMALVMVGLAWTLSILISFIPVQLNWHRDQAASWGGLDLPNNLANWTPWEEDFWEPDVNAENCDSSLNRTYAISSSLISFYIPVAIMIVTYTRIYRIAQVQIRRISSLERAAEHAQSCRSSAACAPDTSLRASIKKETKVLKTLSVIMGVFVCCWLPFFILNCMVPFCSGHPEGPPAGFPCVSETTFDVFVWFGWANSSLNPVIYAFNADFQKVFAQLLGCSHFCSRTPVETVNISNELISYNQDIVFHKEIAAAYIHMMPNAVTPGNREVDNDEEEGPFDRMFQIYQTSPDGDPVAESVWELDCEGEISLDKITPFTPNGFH
Sequence of D(1A) dopamine receptor (Sus scrofa, UniProt P50130) (P50130 whole entry): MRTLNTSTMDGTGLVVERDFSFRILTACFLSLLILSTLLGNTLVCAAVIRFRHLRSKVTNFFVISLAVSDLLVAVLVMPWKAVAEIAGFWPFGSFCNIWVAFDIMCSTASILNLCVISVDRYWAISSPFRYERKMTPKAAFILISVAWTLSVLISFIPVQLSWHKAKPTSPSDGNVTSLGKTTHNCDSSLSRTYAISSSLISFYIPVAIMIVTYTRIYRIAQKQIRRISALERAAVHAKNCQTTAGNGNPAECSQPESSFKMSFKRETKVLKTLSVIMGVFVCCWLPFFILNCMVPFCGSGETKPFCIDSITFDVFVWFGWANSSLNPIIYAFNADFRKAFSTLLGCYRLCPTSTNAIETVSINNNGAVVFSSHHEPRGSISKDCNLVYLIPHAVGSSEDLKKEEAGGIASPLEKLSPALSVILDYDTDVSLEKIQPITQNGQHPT
Sequence of D(2) dopamine receptor (Homo sapiens, UniProt P14416) (P14416 whole entry): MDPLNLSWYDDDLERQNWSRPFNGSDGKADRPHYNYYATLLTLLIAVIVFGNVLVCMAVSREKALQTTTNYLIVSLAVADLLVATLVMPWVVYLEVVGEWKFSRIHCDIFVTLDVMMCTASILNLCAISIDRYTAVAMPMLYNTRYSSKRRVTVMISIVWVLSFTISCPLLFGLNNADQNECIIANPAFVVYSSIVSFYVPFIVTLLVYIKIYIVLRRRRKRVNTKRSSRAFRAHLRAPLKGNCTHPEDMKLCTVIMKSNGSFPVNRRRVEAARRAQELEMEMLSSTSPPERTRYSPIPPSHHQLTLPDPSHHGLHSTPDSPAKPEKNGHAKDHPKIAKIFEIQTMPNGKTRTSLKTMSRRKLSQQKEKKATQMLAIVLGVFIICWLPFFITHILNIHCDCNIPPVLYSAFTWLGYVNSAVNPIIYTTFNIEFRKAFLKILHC

Regarding `Oc1cc2c(cc1O)[C@H]1c3ccccc3CN[C@@H]1CO2` (single isomer, unassigned), the concentration for a half-maximal effect (EC50) (commonly the midpoint of the concentration-response curve) at D(4) dopamine receptor [1] was 95 nM; at D(2) dopamine receptor [2], over 10000 nM.

`Oc1cc2c(cc1O)C1c3ccccc3CNC1CO2` (racemic) [DOXANTHRINE]: the Ki (commonly a measure of affinity in units of concentration, obtained from inhibition or displacement) came to 180 nM in assay [3]; 10 nM in assay [4]; 7 nM at D(1B) dopamine receptor; 2 nM in assay [5]; 90 nM at D(4) dopamine receptor [6]; 1910 nM at D(2) dopamine receptor [7]. Further, the Ki on D(3) dopamine receptor stood at 390 nM. The figures for the EC50 on D(4) dopamine receptor [1] and on D(2) dopamine receptor [2] were 110 nM and over 10000 nM, respectively.

On to `Oc1cc2c(cc1O)[C@H]1c3ccccc3CN[C@@H]1CC2`, for which the Intrinsic activity in [8] is 70%.

Regarding `CCCN1CCC[C@@H]2Cc3n[nH]cc3C[C@H]21`, the Intrinsic activity in assay [8] worked out at 95%.

Consider `Oc1cc2c(cc1O)[C@@H]1c3ccccc3CN[C@H]1CO2` (single isomer, unassigned), for which the EC50 at D(4) dopamine receptor [1] was 230 nM; on D(2) dopamine receptor [2], over 10000 nM.

For the molecule `NCCc1ccc(O)c(O)c1`, the Intrinsic activity in assay [8] came out at 100%.

As for `CCCN1Cc2ccccc2C2c3cc(O)c(O)cc3OCC21` (racemic), the EC50 was found to be 1100 nM at D(1A) dopamine receptor [9], 21 nM on D(4) dopamine receptor [1] and 1600 nM at D(2) dopamine receptor [2]. On D(1A) dopamine receptor [10], the Ki worked out at 330 nM. Moreover, the Intrinsic activity in assay [8] came to 92%.
